Assay results from ChEMBL document CHEMBL1156265, “Furo[2,3-b]pyridine-based cannabinoid-1 receptor inverse agonists: synthesis and biological evaluation. Part 1” (Bioorg Med Chem Lett, 2010).
Activity calls are given as the source filed them. The calls are words filed in the database; no cut-off is given here.

What was measured:
[1] = Bioavailability in dog; format: ADME, organism-based, Canis lupus familiaris; details: in vivo
Summary of the method: (§1)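 PK in dog and rhesus macaque. Bioavailability, plasma clearance (mL/min/kg) and terminal half-life derived from plasma drug levels.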

[2] = Half life in rat; format: ADME, organism-based; details: in vivo
Mus musculus [3] = experiment: Suppression of food intake in Cnr1+/+ C57BL/6 mouse at 1 mg/kg, po measured for 18 hrs by overnight food intake study; format: functional
Summary of the method: (§2)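 The overnight food intake study used ad libitum fed male mice aged 14–16 weeks, Cnr1+/+ (n = 10) and Cnr1−/− (n = 7). Mice received a single oral dose of 1 mg/kg. Food intake and body weight change were measured over 18 h relative to vehicle-treated mice.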

Cytochrome P450 2D6 = Cytochrome P450 2D6 (Homo sapiens, UniProt P10635); experiment: Inhibition of CYP2D6; format: ADME
Summary of the method: (§3)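 Inhibition of cytochrome P450 isoforms CYP3A4, CYP2C9, CYP2D6, CYP2C19 and CYP1A2, reported as IC50 in µM.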

[4] = Plasma clearance in rat; format: ADME, organism-based
Brain [5] = experiment: Drug level in CD1 mouse brain at 30 mg/kg, po; format: ADME, organism-based; parameters: dose 30 mg/kg, route oral; details: in vivo, read-out: Drug uptake
[6] = Inhibition of rat GABAA receptor
Summary of the method: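 Rat GABA_A ligand-gated ion-channel binding, run within a 175-assay radioligand binding and enzymatic screening panel. IC50 estimated.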

Cytochrome P450 2C9 = Cytochrome P450 2C9 (Homo sapiens, UniProt P11712); experiment: Inhibition of CYP2C9; format: ADME; summary of the method: as §3
[7] = Bioavailability in rhesus monkey; format: ADME, organism-based, Macaca mulatta; details: in vivo; summary of the method: as §1
Rattus norvegicus [8] = experiment: Reduction of body weight in rat at 1 mg/kg, po relative to control; format: functional; parameters: scale not given: the % may be the effect or the level left
Summary of the method: (§4)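 Chronic study in diet-induced obese rats with daily oral dosing at 1 mg/kg (for some compounds 0.1 and 0.3 mg/kg as well). Body weight change and cumulative food intake suppression were measured relative to vehicle. The 14-day study ended 18 h after the day-14 dose; one study ended on day 13.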

[9] = Plasma clearance in rhesus monkey; format: ADME, organism-based, Macaca mulatta; summary of the method: as §1
Mus musculus [10] = experiment: Toxicity in CD1 mouse assessed as hyperactive response at 100 mg/kg, po; format: organism-based; parameters: dose 100 mg/kg, route oral; details: in vivo
[11] = target: Voltage-gated inwardly rectifying potassium channel KCNH2 (Homo sapiens, UniProt Q12809); experiment: Inhibition of human ERG potassium channel
[12] = Drug level in rat brain at 1 mg/kg, iv after 4 hrs; format: ADME, organism-based; parameters: dose 1 mg/kg, route intravenous; details: read-out: Drug uptake
Mus musculus [13] = experiment: Toxicity in CD1 mouse assessed as ataxia at 100 mg/kg, po; format: organism-based; parameters: dose 100 mg/kg, route oral; details: in vivo
Plasma [14] = experiment: Drug level in CD1 mouse plasma at 100 mg/kg, po; format: ADME, organism-based; parameters: dose 100 mg/kg, route oral; details: in vivo, read-out: Drug uptake
Rattus norvegicus [15] = experiment: Toxicity in Sprague-Dawley rat at 30 mg/kg, po by rotarod test; format: organism-based; parameters: dose 30 mg/kg, route oral; details: in vivo
Summary of the method: (§5)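 Male Sprague Dawley rats dosed orally at 30 mg/kg. Motor coordination assessed on rotarod, with plasma and brain drug levels measured.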

Brain [16] = experiment: Drug level in CD1 mouse brain at 100 mg/kg, po; format: ADME, organism-based; parameters: dose 100 mg/kg, route oral; details: in vivo, read-out: Drug uptake
Rattus norvegicus [17] = experiment: Suppression of food intake in DIO rat at 1 mg/kg, po measured 18 hrs post dose on day 14 relative to control
Rattus norvegicus [18] = experiment: Reduction of body weight in DIO rat assessed as weight change at 1 mg/kg, po after 2 weeks; format: functional, organism-based; parameters: dose 1 mg/kg
Summary of the method: (§6)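 DIO rats were dosed orally once daily for 2 weeks at 0.1, 0.3 or 1 mg/kg. Body weight change (g) was compared with vehicle, and the study ended 18 h after the day-14 dose.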

[19] = Plasma clearance in dog; format: ADME, organism-based, Canis lupus familiaris; summary of the method: as §1
Mus musculus [20] = experiment: Reduction of body weight in Cnr1+/+ C57BL/6 mouse at 1 mg/kg, po measured for 18 hrs; format: functional; summary of the method: as §2
Rattus norvegicus [21] = experiment: Suppression of food intake in DIO rat at 1 mg/kg, po relative to control; format: functional
Summary of the method: (§7)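 Acute study in diet-induced obese rats. A single oral dose was given and rats were monitored for 18 h. Food intake suppression and body weight change were measured relative to vehicle-treated controls.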

[22] = Bioavailability in rat; format: ADME, organism-based; details: in vivo
[23] = Metabolic stability in rat urine assessed as compound recovery at 1 mg/kg; format: ADME, organism-based; parameters: dose 1 mg/kg; details: read-out: Activity
Summary of the method: (§8)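 Radioactivity excreted in bile and urine measured as percent of dose.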

Cytochrome P450 1A2 = target: T1, Cytochrome P450 1A2 (Homo sapiens, UniProt P05177); experiment: Inhibition of CYP1A2; format: ADME; summary of the method: as §3
T1 sequence (P05177 whole entry): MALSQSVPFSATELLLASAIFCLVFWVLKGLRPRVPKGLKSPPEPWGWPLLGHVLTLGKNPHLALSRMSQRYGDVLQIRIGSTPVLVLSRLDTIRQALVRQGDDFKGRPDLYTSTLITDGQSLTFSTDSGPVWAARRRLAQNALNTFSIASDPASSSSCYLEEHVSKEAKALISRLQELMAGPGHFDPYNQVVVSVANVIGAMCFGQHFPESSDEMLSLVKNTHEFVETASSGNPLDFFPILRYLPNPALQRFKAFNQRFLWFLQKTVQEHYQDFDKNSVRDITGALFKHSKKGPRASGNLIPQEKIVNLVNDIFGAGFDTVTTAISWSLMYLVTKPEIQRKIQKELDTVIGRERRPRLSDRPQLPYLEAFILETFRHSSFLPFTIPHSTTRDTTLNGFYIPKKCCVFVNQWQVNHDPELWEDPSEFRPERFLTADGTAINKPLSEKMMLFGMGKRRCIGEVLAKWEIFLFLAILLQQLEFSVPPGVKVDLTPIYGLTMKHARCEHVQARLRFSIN

Rattus norvegicus [24] = experiment: Reduction of body weight in DIO rat assessed as weight change at 0.1 mg/kg, po after 2 weeks; format: functional, organism-based; parameters: dose 0.1 mg/kg; summary of the method: as §6
Canis familiaris [25] = experiment: Toxicity in anesthetized dog assessed as change in heart rate up to 10 mg/kg, iv relative to control; format: organism-based, Canis lupus familiaris; parameters: dose 10 mg/kg, route intravenous; details: in vivo
Summary of the method: (§9)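 Anesthetized dogs received a cumulative IV infusion of 1, 3 and 10 mg/kg, each dose infused over 30 min. Mean arterial pressure, heart rate and ECG intervals including QTc were compared with vehicle-treated animals. Plasma drug level was measured at the end of infusion.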

Rattus norvegicus [26] = experiment: Reduction of body weight in DIO rat assessed as weight change at 0.3 mg/kg, po after 2 weeks; format: functional, organism-based; parameters: dose 0.3 mg/kg; summary of the method: as §6
Canis familiaris [27] = experiment: Toxicity in anesthetized dog assessed as change in ECG intervals up to 10 mg/kg, iv relative to control; format: organism-based, Canis lupus familiaris; parameters: dose 10 mg/kg, route intravenous; details: in vivo; summary of the method: as §9
Cytochrome P450 3A4 = Cytochrome P450 3A4 (Homo sapiens, UniProt P08684); experiment: Inhibition of CYP3A4; format: ADME; summary of the method: as §3
[28] = Metabolic stability in rat bile assessed as compound recovery at 1 mg/kg; format: ADME, organism-based; parameters: dose 1 mg/kg; details: read-out: Activity; summary of the method: as §8
Plasma [29] = experiment: Drug level in Sprague-Dawley rat plasma at 30 mg/kg, po; format: ADME, organism-based; parameters: dose 30 mg/kg, route oral; details: in vivo, read-out: Drug uptake; summary of the method: as §5
Plasma [30] = experiment: Drug level in CD1 mouse plasma at 30 mg/kg, po; format: ADME, organism-based; parameters: dose 30 mg/kg, route oral; details: in vivo, read-out: Drug uptake
[31] = target: GABA-A receptor; agonist GABA site; experiment: Partial agonist activity at human alpha-1-beta-3-gamma-2 GABAA receptor expressed in […] cells; format: functional, cell-based
Summary of the method: (§10)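 Whole-cell electrophysiology in Ltk cells expressing human α1β3γ2 GABA_A receptors. EC50 determined, and maximal efficacy expressed relative to the maximum GABA response.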

[32] = target: GABA-A receptor; alpha-1/beta-3/gamma-2 (Homo sapiens) (UniProt P14867+P18507+P28472); experiment: Partial agonist activity at human alpha-1-beta-3-gamma-2 GABAA receptor expressed in […] cells at 3 uM; format: functional, cell-based; summary of the method: as §10
[33] = Half life in dog; format: ADME, organism-based, Canis lupus familiaris; details: in vivo; summary of the method: as §1
Canis familiaris [34] = experiment: Toxicity in anesthetized dog assessed as change in mean arterial pressure up to 10 mg/kg, iv relative to control; format: organism-based, Canis lupus familiaris, Artery; parameters: dose 10 mg/kg, route intravenous; details: in vivo; summary of the method: as §9
[35] = Half life in rhesus monkey; format: ADME, organism-based, Macaca mulatta; details: in vivo; summary of the method: as §1
[36] = Ratio of drug level in brain to plasma in rat at 1 mg/kg, iv after 4 hrs; format: ADME, organism-based; parameters: dose 1 mg/kg, route intravenous
Rattus norvegicus [37] = experiment: Suppression of cumulative food intake in rat at 1 mg/kg, po relative to control; format: functional; summary of the method: as §4
Rattus norvegicus [38] = experiment: Reduction of body weight in DIO rat assessed as weight change at 1 mg/kg, po daily measured 18 hrs post dose on day 14; format: functional; summary of the method: as §4
Rattus norvegicus [39] = experiment: Reduction of body weight in DIO rat assessed as weight change at 1 mg/kg, po after 18 hrs; format: functional; summary of the method: as §7
Brain [40] = experiment: Drug level in Sprague-Dawley rat brain at 30 mg/kg, po; format: ADME, organism-based; parameters: dose 30 mg/kg, route oral; details: in vivo, read-out: Drug uptake; summary of the method: as §5
[41] = Drug level in rat plasma at 1 mg/kg, iv after 4 hrs; format: ADME, organism-based; parameters: dose 1 mg/kg, route intravenous; details: read-out: Drug uptake
Canis familiaris [42] = experiment: Plasma concentration in anesthetized dog at up to 10 mg/kg, iv measured at the end of infusion; format: ADME, organism-based, Canis lupus familiaris; parameters: dose 10 mg/kg, route intravenous; details: in vivo; summary of the method: as §9
Cytochrome P450 2C19 = Cytochrome P450 2C19 (Homo sapiens, UniProt P33261); experiment: Inhibition of CYP2C19; format: ADME; summary of the method: as §3
Cytochrome P450 2C19, sequence (P33261 whole entry): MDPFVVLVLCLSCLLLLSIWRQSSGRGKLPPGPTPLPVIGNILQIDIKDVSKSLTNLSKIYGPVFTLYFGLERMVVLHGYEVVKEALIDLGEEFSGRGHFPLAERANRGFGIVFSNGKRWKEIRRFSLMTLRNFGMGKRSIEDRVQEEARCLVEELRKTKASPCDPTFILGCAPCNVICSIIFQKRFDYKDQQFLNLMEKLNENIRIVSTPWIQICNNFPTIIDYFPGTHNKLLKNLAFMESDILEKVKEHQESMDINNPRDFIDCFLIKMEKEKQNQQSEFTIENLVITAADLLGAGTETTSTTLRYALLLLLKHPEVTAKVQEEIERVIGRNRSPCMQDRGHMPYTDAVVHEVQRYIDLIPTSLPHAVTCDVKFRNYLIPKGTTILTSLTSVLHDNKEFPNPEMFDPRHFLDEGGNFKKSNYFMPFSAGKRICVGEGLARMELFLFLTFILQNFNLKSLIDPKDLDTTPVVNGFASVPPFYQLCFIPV

Cytochrome P450 3A4, sequence (P08684 whole entry): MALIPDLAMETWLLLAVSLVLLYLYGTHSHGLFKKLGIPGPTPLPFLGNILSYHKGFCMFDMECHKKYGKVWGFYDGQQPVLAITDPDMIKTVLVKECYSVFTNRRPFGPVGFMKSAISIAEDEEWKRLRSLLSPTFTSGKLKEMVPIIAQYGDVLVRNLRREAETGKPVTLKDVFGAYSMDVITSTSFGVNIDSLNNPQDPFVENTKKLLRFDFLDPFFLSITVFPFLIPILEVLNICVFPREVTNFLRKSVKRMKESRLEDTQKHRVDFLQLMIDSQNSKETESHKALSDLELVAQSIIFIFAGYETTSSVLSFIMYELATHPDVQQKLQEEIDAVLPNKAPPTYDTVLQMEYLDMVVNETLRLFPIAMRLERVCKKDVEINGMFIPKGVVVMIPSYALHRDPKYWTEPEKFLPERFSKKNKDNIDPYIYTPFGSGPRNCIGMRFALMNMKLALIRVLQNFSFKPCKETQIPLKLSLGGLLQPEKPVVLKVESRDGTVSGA
Voltage-gated inwardly rectifying potassium channel KCNH2, sequence (Q12809 whole entry): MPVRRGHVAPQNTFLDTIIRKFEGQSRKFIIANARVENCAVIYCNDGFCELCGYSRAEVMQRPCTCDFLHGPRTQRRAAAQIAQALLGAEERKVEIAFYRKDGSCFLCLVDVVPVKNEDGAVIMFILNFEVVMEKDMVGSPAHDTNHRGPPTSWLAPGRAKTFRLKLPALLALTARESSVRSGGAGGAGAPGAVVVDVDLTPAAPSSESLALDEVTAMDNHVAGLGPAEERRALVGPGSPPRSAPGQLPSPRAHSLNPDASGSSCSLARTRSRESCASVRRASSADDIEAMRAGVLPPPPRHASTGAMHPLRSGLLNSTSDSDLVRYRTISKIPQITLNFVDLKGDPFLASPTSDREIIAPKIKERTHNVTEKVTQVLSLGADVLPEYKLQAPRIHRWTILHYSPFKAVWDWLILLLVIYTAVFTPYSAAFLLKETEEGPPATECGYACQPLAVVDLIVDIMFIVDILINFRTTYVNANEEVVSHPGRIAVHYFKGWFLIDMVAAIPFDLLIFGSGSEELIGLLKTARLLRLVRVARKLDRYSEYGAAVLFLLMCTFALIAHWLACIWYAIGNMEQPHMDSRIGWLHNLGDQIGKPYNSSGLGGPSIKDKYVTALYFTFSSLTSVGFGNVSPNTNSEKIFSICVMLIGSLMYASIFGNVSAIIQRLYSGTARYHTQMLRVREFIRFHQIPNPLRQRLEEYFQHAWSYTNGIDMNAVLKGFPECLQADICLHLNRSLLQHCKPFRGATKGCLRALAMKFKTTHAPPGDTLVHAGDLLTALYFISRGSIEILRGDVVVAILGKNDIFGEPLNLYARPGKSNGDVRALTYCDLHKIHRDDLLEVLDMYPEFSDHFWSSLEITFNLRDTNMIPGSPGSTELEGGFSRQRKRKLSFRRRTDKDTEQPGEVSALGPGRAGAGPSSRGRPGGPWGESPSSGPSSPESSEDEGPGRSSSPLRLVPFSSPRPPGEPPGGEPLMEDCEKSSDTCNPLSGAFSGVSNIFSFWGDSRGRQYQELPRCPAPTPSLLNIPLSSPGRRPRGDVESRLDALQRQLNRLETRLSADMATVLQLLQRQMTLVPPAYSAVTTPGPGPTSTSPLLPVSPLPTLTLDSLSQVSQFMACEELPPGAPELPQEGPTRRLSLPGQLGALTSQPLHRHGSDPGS
Cytochrome P450 2D6, sequence (P10635 whole entry, canonical isoform): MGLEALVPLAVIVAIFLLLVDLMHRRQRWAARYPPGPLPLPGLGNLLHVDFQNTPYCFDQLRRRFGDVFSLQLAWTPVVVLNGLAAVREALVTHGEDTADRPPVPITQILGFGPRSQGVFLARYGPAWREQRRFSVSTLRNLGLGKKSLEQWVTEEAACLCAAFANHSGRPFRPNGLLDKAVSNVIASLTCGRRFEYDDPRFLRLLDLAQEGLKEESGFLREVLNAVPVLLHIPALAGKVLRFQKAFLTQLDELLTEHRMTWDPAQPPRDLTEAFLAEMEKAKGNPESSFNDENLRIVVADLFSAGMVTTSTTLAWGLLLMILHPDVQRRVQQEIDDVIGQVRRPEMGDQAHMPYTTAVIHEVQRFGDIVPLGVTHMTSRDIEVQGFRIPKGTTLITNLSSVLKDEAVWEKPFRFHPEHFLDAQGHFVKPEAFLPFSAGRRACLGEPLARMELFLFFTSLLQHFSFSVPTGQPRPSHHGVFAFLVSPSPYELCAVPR
Cytochrome P450 2C9, sequence (P11712 whole entry): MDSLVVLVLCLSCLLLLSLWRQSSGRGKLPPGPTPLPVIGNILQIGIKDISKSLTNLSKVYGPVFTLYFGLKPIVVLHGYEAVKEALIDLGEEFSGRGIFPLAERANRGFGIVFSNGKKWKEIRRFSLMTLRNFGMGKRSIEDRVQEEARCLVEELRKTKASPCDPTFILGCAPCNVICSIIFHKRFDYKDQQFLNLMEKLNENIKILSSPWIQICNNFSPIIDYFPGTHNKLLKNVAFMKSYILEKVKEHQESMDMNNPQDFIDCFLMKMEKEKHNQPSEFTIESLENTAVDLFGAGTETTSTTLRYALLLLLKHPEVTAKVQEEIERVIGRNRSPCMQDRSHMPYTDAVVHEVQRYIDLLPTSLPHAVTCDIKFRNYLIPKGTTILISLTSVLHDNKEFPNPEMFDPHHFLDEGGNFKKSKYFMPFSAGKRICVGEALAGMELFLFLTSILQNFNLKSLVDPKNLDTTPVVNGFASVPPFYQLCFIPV

CC(C)(O)C(=O)c1oc2nc(-c3ccccc3Cl)c(-c3ccc(Cl)cc3)cc2c1NC(=O)CO
bioavailability [1]: 9%
half-life [2]: 7.5 h
Activity (Mus musculus [3]): 53%
IC50 (Cytochrome P450 2D6): 73 µM
clearance [4]: 8.6 mL/min/kg
concentration (Brain [5]): 2300 nM
IC50 [6]: 1.8 µM
IC50 (Cytochrome P450 2C9): 17 µM
bioavailability [7]: 50%
Activity (Rattus norvegicus [8]): 4.3%
clearance [9]: 2.1 mL/min/kg
Activity (Mus musculus [10]): Toxic
IC50 [11]: 6.6 µM
concentration at 4 h [12]: 94 nM
Activity (Mus musculus [13]): Toxic
concentration (Plasma [14]): 24000 nM
Activity (Rattus norvegicus [15]): Non-toxic
concentration (Brain [16]): 6500 nM
Activity (Rattus norvegicus [17]): 24%
Activity (Rattus norvegicus [18]): Active
clearance [19]: 33 mL/min/kg
Activity (Mus musculus [20]): -0.79 g
Activity (Rattus norvegicus [21]): 47%
bioavailability [22]: 64%
dose excreted [23]: 5%
IC50 (Cytochrome P450 1A2): > 100 µM
Activity (Rattus norvegicus [24]): inactive
Activity (Canis familiaris [25]): Non-toxic
Activity (Rattus norvegicus [26]): Active
Activity (Canis familiaris [27]): Non-toxic
IC50 (Cytochrome P450 3A4): 98 µM
dose excreted [28]: 87%
concentration (Plasma [29]): 500 nM
concentration (Plasma [30]): 7000 nM
EC50 [31]: 0.7 µM
Efficacy [32]: 18%
half-life [33]: 1.8 h
Activity (Canis familiaris [34]): Non-toxic
half-life [35]: 17 h
Kp at 4 h [36]: 0.64
Activity (Rattus norvegicus [37]): 24%
Activity (Rattus norvegicus [38]): -2 g
Activity (Rattus norvegicus [39]): -7 g
concentration (Brain [40]): 500 nM
concentration at 4 h [41]: 147 nM
concentration (Canis familiaris [42]): 50000 nM
IC50 (Cytochrome P450 2C19): 43 µM
